Experimental data reported in ChEMBL document CHEMBL3352404, “Lower homologues of ahpatinin, aspartic protease inhibitors, from a marine Streptomyces sp” (J Nat Prod, 2014).
Starred links: 1 amine or outer side, 2 acyl side, 3 side chain; linkers in the order of their positions; H or OH if unused. Non-standard residues stand in square brackets, D forms with d. Residues, ends and D or L forms follow the SMILES beside them. *: point of attachment. Ahppa(3S,4S) = O=C(C[C@H](O)[C@H](Cc1ccccc1)N[*:1])[*:2]; Sta = CC(C)C[C@H](N)[C@@H](O)CC(=O)O; Isobutyryl = CC(C)C(=O)*; Propionyl = CCC(=O)*

Columns and labels:
Cathepsin B = Cathepsin B (Bos taurus, UniProt P07688); assay: Inhibition of bovine spleen cathepsin B using Z-Arg-Arg-AMC as substrate after 30 mins by fluorescence assay
How it was run: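 Enzyme stock 1 unit/mL in 50 mM MES pH 6.0 with 0.1% Brij-35, diluted 100-fold in the same buffer before use. Test sample was mixed with diluted enzyme and 25 μM Z-Arg-Arg-AMC (substrate solution in DMSO, pre-mixing level) and incubated 37 °C for 30 min. Released AMC was read by fluorescence, excitation 345 nm, emission 440 nm.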

[1] = Inhibition of porcine gastric mucosa pepsin using MOCAc-Ala-Pro-Ala-Lys-Phe-Phe-Arg-Leu-Lys (Dnp)-NH2 as substrate after 20 mins by fluorescence assay; parameters: species or system Sus scrofa
How it was run: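 Test solution in MeOH was diluted into 0.1 M ammonium formate buffer pH 3.0. Pepsin solution (1 μg/mL in the buffer) was added, then 10 μM fluorogenic substrate solution (pre-mixing level). The mixture was incubated 30 °C for 20 min. Released MOCAc-Ala-Pro-Ala-Lys-Phe was read by fluorescence, excitation 328 nm, emission 393 nm.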

Row | SMILES | IC50 (Cathepsin B) [µM] | IC50 [1] [µM]
1 | CCC(=O)N[C@H](C(=O)N[C@H](C(=O)N[C@@H](CC(C)C)[C@@H](O)CC(=O)N[C@@H](C)C(=O)N[C@@H](Cc1ccccc1)[C@@H](O)CC(=O)O)C(C)C)C(C)C (Propionyl-VV[Sta]A-{Ahppa(3S,4S)}) | 25 | 0.05
2 | CC(=O)N[C@H](C(=O)N[C@H](C(=O)N[C@@H](CC(C)C)[C@@H](O)CC(=O)N[C@@H](C)C(=O)N[C@@H](Cc1ccccc1)[C@@H](O)CC(=O)O)C(C)C)C(C)C (Ac-VV[Sta]A-{Ahppa(3S,4S)}) | 15 | 0.011
3 | CC(=O)N[C@H](C(=O)N[C@H](C(=O)N[C@@H](CC(C)C)[C@@H](O)CC(=O)N[C@@H](C)C(=O)N[C@@H](CC(C)C)[C@@H](O)CC(=O)O)C(C)C)C(C)C [ACETYLPEPSTATIN] | 17 | 0.011

More lines, in order of falling IC50 (Cathepsin B), values ahead:

Row | IC50 (Cathepsin B) [µM] | IC50 [1] [µM] | SMILES
4 | 29 | – | CC(C)C[C@H](NC(=O)[C@H](C)NC(=O)C[C@H](O)[C@H](CC(C)C)NC(=O)[C@@H](NC(=O)[C@@H](NC(=O)C(C)C)C(C)C)C(C)C)[C@@H](O)CC(=O)O (Isobutyryl-VV[Sta]A[Sta]-OH)
5 | 26 | – | CC(C)C[C@H](NC(=O)[C@@H](NC(=O)[C@@H](NC(=O)C(C)C)C(C)C)C(C)C)[C@@H](O)CC(=O)N[C@@H](C)C(=O)N[C@@H](Cc1ccccc1)[C@@H](O)CC(=O)O (Isobutyryl-VV[Sta]A-{Ahppa(3S,4S)})
6 | 10 | 0.018 | CCC(=O)N[C@H](C(=O)N[C@H](C(=O)N[C@@H](CC(C)C)[C@@H](O)CC(=O)N[C@@H](C)C(=O)N[C@@H](CC(C)C)[C@@H](O)CC(=O)O)C(C)C)C(C)C (Propionyl-VV[Sta]A[Sta]-OH)
